From ChEMBL document CHEMBL2440109, “Synthesis and antimycobacterial activity of isoniazid derivatives from renewable fatty acids” (2013)
In brackets after ≈: the same amount, converted by molar mass.

Legend:
Type in all cases: functional
[1] = test system: Mycobacterium tuberculosis; test: Antimycobacterial activity against isoniazid-resistant Mycobacterium tuberculosis ATCC 35822 harboring katG mutant after 7 days by REMA assay
Procedure, shortened: (§1)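 MIC by resazurin microtiter assay. Bacteria suspended in sterile water with glass beads, vortexed, turbidity set to McFarland tube 1 (3.2 × 10^6 CFU/mL), then diluted 1:20 in Middlebrook 7H9. Compounds in DMSO, two-fold serial dilutions (100.0-3.2 µg/mL) in 7H9 with 10% OADC. Incubated 37 °C for 7 days, resazurin added, further 2 days at 37 °C. MIC read from colour change.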

[2] = test system: Mycobacterium tuberculosis; test: Antimycobacterial activity against rifampicin-resistant Mycobacterium tuberculosis ATCC 35338 harboring rpoB His-526-Tir gene mutant after 7 days by REMA assay; procedure, shortened: as §1
[3] = test system: Mycobacterium tuberculosis; test: Antimycobacterial activity against isoniazid-resistant Mycobacterium tuberculosis 1896HF harboring inhA mutant after 7 days by REMA assay
Procedure, shortened: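 MIC by resazurin microtiter assay. Bacteria suspended in sterile water with glass beads, vortexed, turbidity set to McFarland tube 1 (3.2 × 10^6 CFU/mL), then diluted 1:20 in Middlebrook 7H9. Incubated 37 °C for 7 days, resazurin added, further 2 days at 37 °C. MIC read from colour change.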

SMILES	MIC [1] [µg/mL]	MIC [2] [µg/mL]	MIC [3] [µg/mL]
CCCCCCCCCCCCCCCC(=O)NNC(=O)c1ccncc1	0.125 (≈ 0.333 µM)	0.003 (≈ 0.00799 µM)	0.78 (≈ 2.08 µM)
CCCCCCCCCCCCCCCCCC(=O)NNC(=O)c1ccncc1	0.25 (≈ 0.619 µM)	0.003 (≈ 0.00743 µM)	3.12 (≈ 7.73 µM)
CCCCCCCC/C=C\CCCCCCCC(=O)NNC(=O)c1ccncc1	0.25 (≈ 0.623 µM)	0.003 (≈ 0.00747 µM)	1.56 (≈ 3.88 µM)
CCCCCCCC/C=C/CCCCCCCC(=O)NNC(=O)c1ccncc1	>50	0.0019 (≈ 0.00473 µM)	6.25 (≈ 15.6 µM)
CCCCCC[C@@H](O)C/C=C\CCCCCCCC(=O)NNC(=O)c1ccncc1	25 (≈ 59.9 µM)	0.015 (≈ 0.0359 µM)	12.5 (≈ 29.9 µM)
CCCCC/C=C\C/C=C\CCCCCCCC(=O)NNC(=O)c1ccncc1	2 (≈ 5.01 µM)	0.03 (≈ 0.0751 µM)	12.5 (≈ 31.3 µM)
CC/C=C\C/C=C\C/C=C\CCCCCCCC(=O)NNC(=O)c1ccncc1	25 (≈ 62.9 µM)	0.03 (≈ 0.0755 µM)	12.5 (≈ 31.4 µM)
NNC(=O)c1ccncc1 [ISONIAZID]	2 (≈ 14.6 µM)	0.015 (≈ 0.109 µM)	2 (≈ 14.6 µM)
CCCCCCCC/C=C\CCCCCCCC(=O)O [OLEIC ACID]	>100	>100	>100
CCCCCCCC/C=C\CCCCCCCC(=O)NN [OLEOHYDRAZIDE]	50 (≈ 169 µM)	50 (≈ 169 µM)	>100
CO[C@H]1/C=C/O[C@@]2(C)Oc3c(C)c(O)c4c(O)c(c(/C=N/N5CCN(C)CC5)c(O)c4c3C2=O)NC(=O)/C(C)=C\C=C\[C@H](C)[C@H](O)[C@@H](C)[C@@H](O)[C@@H](C)[C@H](OC(C)=O)[C@@H]1C [RIFAMPIN]	0.03 (≈ 0.0365 µM)	>2	
